Each structure is given as a SMILES string. Values after ≈ are worked out from the molar mass of the structure shown.

A word on the inhibition: it is the drop in the measured response relative to a control, in per cent. As a reminder, the Ki is a measure of affinity in units of concentration, obtained from inhibition or displacement. Broadly, the solubility is the dissolved amount per volume that the medium holds. High values mean a readily soluble substance, low ones a poorly soluble substance. What is called IC50 is the concentration needed to halve the response being measured.

For series [1], the target named is Casein kinase I isoform alpha (Homo sapiens) (UniProt P48729). Description: Inhibition of CSNK1A1 at 1 uM.
The target in series [2] is Cyclin-dependent kinase 2/cyclin A (Homo sapiens) (UniProt P24941+P20248+P78396). Description: Inhibition of CDK2/cyclinA at 1 uM. It counts as protein-complex assay.
The nature of series [3]: Inhibition of p38 at 1 uM.
Series [4] has as its target Phosphatidylinositol 4,5-bisphosphate 3-kinase catalytic subunit alpha isoform (Mus musculus, UniProt P42337). Description: Inhibition of mouse PI3Kalpha after 30 mins by fluorescence polarization assay. In a few lines: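 Mouse PI3Kα 0.5 nM with 30 μM PIP₂, 5 mM MgCl₂, 200 μM ATP, 30 min at room temperature (~22 °C); stopped with 10 mM EDTA. Then 3 min with detector mix of 480 nM GST-Grp1 PH domain and 12 nM TAMRA-PIP₃. Fluorescence polarization read in 50 mM Hepes pH 7.4, 150 mM NaCl, 5 mM DTT, 0.05% CHAPS. Duplicate points, nonlinear regression fit.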
On the technique in general: In fluorescence polarisation assays a small probe gives low polarisation when free and higher when bound to something large.

Series [5] is described as follows: Solubility of the compound at pH 6.5. The series is classed as physicochemical. Particulars: buffer.
Series [6] concerns the target Hepatocyte growth factor receptor (Homo sapiens) (UniProt P08581). Description: Inhibition of MET at 1 uM.
For series [7], the target named is T1, 3-phosphoinositide-dependent protein kinase 1 (Homo sapiens, UniProt O15530).
T1 sequence (O15530 whole entry): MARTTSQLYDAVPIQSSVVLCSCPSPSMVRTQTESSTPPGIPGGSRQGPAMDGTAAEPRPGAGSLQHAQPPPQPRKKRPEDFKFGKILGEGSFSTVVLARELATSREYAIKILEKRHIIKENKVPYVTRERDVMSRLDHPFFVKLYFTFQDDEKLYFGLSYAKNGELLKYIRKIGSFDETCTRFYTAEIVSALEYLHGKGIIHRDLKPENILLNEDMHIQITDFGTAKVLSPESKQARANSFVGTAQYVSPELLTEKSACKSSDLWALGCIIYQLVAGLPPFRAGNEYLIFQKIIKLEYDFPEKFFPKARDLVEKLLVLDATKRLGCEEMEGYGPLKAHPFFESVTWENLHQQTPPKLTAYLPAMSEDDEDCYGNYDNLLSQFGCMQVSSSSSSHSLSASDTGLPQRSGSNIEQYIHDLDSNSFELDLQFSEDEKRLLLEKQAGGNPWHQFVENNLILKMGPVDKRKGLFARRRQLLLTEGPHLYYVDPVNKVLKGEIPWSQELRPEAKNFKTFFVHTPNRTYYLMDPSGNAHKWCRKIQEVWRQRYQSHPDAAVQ
Description: Inhibition of recombinant human His-tagged PDK1 catalytic domain using Ac-Sox-PKTFCGTPEYLAPEVRREPRILSEEEQEMFRDFDYIAD-NH2 as substrate by fluorescence-based spectrophotometry.

Series [8] concerns the target T2, Aurora kinase A (Homo sapiens, UniProt O14965).
T2 sequence (O14965 whole entry): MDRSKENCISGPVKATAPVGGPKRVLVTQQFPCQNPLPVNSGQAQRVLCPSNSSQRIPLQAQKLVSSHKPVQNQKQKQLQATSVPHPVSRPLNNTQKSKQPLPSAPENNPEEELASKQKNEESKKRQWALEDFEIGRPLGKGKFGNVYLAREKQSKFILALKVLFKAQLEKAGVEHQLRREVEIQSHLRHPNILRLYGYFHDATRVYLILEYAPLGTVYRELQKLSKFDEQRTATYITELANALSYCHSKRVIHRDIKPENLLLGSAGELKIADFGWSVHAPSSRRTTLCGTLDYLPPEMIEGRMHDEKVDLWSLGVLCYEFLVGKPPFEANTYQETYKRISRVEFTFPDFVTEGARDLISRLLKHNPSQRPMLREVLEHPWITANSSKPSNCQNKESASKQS
Description: Inhibition of Aurora A.

The target in series [9] is RAC-alpha serine/threonine-protein kinase (Homo sapiens, UniProt P31749). Description: Inhibition of AKT1 at 1 uM.
In series [10] the target is T3, Serine/threonine-protein kinase 3 (Homo sapiens) (UniProt Q13188).
T3 sequence (whole entry): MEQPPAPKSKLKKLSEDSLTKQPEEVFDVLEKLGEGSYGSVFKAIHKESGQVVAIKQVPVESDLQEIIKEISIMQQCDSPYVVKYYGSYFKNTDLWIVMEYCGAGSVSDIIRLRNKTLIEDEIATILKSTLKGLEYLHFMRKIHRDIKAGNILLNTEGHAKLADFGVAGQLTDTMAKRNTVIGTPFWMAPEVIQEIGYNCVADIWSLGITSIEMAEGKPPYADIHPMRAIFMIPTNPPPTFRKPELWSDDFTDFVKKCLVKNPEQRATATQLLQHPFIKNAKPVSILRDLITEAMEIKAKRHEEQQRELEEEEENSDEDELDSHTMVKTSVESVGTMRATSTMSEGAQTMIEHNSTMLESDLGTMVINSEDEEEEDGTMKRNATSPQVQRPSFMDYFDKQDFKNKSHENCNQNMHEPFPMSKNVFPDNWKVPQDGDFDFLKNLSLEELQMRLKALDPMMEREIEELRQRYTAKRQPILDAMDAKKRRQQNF
Description: Inhibition of STK3 at 1 uM.

In series [11] the target is Mitogen-activated protein kinase kinase kinase kinase 4 (Homo sapiens) (UniProt O95819). Description: Inhibition of MAP4K4 at 1 uM.
The target in series [12] is High affinity nerve growth factor receptor (Homo sapiens, UniProt P04629). Description: Inhibition of NTRK1 at 1 uM.
In series [13] the target is T4, Serine/threonine-protein kinase Nek2 (Homo sapiens) (UniProt P51955).
T4 sequence (whole entry): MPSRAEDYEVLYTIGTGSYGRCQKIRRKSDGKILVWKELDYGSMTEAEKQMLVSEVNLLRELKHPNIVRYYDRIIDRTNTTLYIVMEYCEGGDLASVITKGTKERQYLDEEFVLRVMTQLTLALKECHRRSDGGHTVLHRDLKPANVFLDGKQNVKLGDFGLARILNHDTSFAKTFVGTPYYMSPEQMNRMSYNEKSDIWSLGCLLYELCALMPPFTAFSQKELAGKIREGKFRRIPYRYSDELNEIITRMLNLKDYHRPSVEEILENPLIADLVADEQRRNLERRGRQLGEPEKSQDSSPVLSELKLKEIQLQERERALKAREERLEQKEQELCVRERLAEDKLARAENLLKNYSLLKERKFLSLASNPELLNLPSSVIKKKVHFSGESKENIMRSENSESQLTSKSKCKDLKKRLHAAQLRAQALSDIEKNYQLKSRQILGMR
Description: Inhibition of NEK2 at 1 uM.

Series [14] addresses Serine/threonine-protein kinase MARK1 (Homo sapiens, UniProt Q9P0L2). Description: Inhibition of MARK1.
Series [15] deals with T1, 3-phosphoinositide-dependent protein kinase 1. Description: Inhibition of PDK1-mediated AKT1 phosphorylation at T308 in human SKOV3 cells after 2 hrs by ELISA. The series is classed as cell-based, SK-OV-3. The procedure, abridged: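 Cells seeded at 50,000 per well and left to adhere overnight. Inhibitor was added as a 3-fold serial dilution from 0.0169 nM to 10 μM for 2 h, then cells were lysed. Lysates were tested in a commercial pAKT-T308 sandwich ELISA per the kit protocol. IC50 from duplicates, each run repeated at least twice.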
Background: In an ELISA, binding on a coated surface is turned into a signal by an enzyme label.

Series [16] is described as follows: Passive permeability in canine kidney cells. It counts as ADME, cell-based, Canis lupus familiaris. Particulars: dog; read-out: permeability.

Sequence of Serine/threonine-protein kinase MARK1 (Q9P0L2 whole entry): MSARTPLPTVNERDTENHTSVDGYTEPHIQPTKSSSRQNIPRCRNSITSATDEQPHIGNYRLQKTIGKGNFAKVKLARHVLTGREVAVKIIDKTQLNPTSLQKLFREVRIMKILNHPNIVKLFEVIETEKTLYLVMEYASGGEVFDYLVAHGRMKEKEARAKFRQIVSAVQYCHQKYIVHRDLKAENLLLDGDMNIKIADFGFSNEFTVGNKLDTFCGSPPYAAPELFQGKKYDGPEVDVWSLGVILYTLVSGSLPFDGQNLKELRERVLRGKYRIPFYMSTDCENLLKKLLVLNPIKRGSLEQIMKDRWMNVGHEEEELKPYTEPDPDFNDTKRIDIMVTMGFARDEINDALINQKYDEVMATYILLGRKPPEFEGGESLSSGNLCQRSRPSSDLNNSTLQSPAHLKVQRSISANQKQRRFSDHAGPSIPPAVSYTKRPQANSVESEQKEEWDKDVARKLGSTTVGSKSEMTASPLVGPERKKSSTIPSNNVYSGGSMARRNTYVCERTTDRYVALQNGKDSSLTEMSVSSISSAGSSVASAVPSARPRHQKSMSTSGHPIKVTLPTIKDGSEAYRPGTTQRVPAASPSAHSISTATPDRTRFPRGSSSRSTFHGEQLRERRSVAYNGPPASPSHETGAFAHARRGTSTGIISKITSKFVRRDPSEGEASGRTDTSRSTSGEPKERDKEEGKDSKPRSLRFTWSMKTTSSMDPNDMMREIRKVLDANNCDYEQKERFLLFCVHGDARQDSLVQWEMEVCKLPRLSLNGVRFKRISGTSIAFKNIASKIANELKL
Sequence of RAC-alpha serine/threonine-protein kinase (P31749 whole entry): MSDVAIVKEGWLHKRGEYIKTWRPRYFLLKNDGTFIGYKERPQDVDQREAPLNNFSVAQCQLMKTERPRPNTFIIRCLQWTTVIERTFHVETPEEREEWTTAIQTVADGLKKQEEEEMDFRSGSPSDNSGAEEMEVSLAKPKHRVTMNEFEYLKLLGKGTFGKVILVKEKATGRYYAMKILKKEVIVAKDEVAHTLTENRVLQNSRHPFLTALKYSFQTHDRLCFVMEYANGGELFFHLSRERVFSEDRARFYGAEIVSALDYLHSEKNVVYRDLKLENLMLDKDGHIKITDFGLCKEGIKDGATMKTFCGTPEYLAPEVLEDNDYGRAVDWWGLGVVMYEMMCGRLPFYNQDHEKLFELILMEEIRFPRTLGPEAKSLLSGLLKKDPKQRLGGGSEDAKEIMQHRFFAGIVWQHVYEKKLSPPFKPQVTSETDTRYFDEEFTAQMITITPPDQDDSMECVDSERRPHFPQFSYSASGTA
Sequence of Hepatocyte growth factor receptor (Homo sapiens) (P08581 whole entry): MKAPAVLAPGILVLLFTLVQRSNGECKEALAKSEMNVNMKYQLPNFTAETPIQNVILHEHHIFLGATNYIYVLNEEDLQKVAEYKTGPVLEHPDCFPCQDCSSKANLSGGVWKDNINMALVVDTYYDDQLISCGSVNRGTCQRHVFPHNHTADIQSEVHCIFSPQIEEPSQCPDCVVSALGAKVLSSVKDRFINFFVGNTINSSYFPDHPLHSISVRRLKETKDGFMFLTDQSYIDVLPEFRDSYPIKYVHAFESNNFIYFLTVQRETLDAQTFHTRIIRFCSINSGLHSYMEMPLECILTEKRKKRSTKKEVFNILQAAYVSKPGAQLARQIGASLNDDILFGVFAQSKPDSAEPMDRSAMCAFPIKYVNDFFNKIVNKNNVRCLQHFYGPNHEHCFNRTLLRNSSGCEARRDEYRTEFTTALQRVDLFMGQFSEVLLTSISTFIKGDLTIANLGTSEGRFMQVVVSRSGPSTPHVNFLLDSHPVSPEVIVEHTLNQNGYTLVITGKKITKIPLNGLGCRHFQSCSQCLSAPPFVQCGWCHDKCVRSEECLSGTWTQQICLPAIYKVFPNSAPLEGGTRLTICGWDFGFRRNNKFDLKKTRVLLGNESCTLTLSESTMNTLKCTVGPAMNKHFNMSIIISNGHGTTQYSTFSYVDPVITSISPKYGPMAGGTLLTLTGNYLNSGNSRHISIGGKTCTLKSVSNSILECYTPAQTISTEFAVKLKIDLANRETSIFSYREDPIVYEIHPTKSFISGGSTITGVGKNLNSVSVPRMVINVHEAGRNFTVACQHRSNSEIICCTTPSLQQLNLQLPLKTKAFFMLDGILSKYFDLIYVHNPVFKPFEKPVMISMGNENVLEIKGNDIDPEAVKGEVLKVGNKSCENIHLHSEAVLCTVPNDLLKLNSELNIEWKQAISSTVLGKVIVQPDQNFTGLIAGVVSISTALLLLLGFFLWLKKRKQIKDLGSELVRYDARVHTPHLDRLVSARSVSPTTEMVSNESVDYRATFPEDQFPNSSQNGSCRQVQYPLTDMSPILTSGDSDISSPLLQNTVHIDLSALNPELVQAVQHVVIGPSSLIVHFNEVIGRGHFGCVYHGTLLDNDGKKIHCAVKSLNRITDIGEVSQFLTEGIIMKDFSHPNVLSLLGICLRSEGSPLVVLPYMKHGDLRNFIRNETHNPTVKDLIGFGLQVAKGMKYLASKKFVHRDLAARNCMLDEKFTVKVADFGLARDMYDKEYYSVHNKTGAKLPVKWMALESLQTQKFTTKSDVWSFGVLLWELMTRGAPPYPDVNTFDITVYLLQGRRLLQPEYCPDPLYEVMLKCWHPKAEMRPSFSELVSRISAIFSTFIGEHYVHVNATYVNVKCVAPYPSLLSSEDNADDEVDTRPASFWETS
Sequence of Mitogen-activated protein kinase kinase kinase kinase 4 (Homo sapiens) (O95819 2-1239 limits assumed): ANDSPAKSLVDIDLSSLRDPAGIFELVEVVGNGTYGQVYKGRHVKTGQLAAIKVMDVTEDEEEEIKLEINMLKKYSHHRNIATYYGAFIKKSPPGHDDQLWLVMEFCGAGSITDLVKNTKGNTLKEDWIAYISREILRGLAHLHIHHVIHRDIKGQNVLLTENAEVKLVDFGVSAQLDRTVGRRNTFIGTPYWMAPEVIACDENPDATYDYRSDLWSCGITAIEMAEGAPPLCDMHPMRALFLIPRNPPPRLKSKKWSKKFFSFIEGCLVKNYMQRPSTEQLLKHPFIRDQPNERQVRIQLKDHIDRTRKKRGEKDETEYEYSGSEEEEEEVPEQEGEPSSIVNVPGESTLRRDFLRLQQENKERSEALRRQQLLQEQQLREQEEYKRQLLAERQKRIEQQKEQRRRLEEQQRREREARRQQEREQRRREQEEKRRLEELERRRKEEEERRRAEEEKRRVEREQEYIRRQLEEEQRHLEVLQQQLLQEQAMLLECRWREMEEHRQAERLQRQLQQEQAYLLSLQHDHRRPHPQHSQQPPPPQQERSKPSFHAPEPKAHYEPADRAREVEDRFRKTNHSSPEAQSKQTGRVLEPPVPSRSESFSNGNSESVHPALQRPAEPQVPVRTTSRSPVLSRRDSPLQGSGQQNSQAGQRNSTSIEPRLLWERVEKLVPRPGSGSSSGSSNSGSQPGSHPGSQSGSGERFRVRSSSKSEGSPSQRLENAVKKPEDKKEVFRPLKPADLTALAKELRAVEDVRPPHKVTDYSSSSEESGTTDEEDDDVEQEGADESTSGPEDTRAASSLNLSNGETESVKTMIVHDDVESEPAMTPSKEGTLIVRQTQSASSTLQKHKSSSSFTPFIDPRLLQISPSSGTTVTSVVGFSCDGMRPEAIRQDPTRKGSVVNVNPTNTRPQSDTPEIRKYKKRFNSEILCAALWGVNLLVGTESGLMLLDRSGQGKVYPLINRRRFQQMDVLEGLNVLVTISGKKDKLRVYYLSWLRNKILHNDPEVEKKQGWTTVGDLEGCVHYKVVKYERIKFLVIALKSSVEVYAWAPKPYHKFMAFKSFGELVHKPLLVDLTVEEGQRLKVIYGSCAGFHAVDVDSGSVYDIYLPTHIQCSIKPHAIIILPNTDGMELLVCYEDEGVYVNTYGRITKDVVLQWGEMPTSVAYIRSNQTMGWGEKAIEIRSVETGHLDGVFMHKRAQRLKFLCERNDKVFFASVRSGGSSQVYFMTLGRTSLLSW
Sequence of Phosphatidylinositol 4,5-bisphosphate 3-kinase catalytic subunit alpha isoform (P42337 whole entry, the tested form may be a part, canonical isoform): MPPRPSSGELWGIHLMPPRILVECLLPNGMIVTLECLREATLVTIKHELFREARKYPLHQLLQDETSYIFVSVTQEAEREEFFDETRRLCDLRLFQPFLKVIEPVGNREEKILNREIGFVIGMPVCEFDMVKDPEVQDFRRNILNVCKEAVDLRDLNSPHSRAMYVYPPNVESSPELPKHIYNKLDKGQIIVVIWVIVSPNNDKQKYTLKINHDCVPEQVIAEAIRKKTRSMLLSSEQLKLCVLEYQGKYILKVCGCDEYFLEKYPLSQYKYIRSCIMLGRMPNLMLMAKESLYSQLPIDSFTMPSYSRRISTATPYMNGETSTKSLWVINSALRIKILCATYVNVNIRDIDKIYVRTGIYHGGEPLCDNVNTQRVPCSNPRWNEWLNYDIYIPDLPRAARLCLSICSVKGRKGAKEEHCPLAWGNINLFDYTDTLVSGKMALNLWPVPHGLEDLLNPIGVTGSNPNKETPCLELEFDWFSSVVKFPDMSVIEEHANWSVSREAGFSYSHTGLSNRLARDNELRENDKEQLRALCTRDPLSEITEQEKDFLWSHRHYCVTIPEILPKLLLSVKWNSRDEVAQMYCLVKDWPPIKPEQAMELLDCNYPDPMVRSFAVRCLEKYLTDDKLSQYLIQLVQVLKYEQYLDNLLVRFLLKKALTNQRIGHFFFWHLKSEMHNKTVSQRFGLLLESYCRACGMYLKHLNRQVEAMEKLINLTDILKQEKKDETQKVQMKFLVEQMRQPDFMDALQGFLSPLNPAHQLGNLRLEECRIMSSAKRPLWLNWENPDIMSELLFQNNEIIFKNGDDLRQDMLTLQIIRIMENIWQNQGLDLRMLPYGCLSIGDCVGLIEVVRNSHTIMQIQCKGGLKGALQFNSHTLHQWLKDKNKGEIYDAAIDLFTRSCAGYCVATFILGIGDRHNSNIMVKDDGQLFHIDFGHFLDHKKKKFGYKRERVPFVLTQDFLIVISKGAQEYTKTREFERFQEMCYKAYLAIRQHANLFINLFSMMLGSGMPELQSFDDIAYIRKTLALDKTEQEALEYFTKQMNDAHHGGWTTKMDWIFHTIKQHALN

Turning to `CC(=O)N1CC[C@@H](Nc2cncc(C(=O)c3cn(C(C)C)c4ncnc(N)c34)n2)[C@H]1c1ccc(F)cc1`, the inhibition is 4% in [1]; 34% in series [2]; -1% in [3]; 8% in series [6]; 57% in series [9]; 12% in series [10]. Also, the values for the inhibition in series [11], in [12] and in series [13] were 50%, 63% and -2%, respectively. The inhibition constant (Ki) in series [4] is 1300 nM; in series [7], 1.4 nM. This molecule came in with a solubility in series [5] of 390 µM (≈ 196 µg/mL). Besides, the IC50 worked out at 460 nM in [8], 590 nM in series [14] and 70 nM in series [15]. Moreover, in series [16], the Papp came to 11 ×10⁻⁶ cm/s.
`CC(=O)N1CC[C@@H](Nc2cncc(C(=O)c3cn(C(C)C)c4ncnc(N)c34)n2)[C@H]1c1ccccc1`: the inhibition was determined as 7% in series [1]; 12% in [2]; 0% in series [3]; 4% in series [6]; 15% in series [9]; 0% in series [10]. For the same molecule, the figures for the inhibition in [11], in series [12] and in [13] were 23%, 59% and -3%, respectively. In addition, the values for the Ki in series [4] and in series [7] were 1900 nM and 1.4 nM, respectively. For the same molecule, in series [5], the concentration in solution (solubility) came to 510 µM (≈ 247 µg/mL). The IC50 in series [8] was 820 nM; in series [14] it was 1300 nM; in [15] it was 200 nM. Further, the Papp in series [16] is 11 ×10⁻⁶ cm/s.
As to `CC(C)n1cc(C(=O)c2cncc(N[C@@H]3CCN(C=O)[C@@H]3c3ccc(F)cc3)n2)c2c(N)ncnc21`, the inhibition in series [1] is 7%; in series [2] it was 44%; in [3] it was 6%; in series [6], 12%; in series [9], 62%; in series [10] it was 13%. In addition, the inhibition stood at 57% in series [11], 74% in series [12] and 3% in series [13]. For the same molecule, the Ki in series [4] stood at 130 nM; in series [7] it was 0.7 nM. The solubility in [5] turned out to be 290 µM (≈ 142 µg/mL). Also, the IC50 in series [8] amounted to 140 nM; in series [14], 110 nM; in series [15], 70 nM. Further, the Papp in series [16] turned out to be 11 ×10⁻⁶ cm/s.
